Values belong to the compound of their own block, whether it stands above or below them.
Assays:
[1] = tested on: CYP1A1; test: Induction of CYP1A1 gene expression in rat hepatic microsomes at 30 to 300 mg/kg, po QD for 7 days; format: ADME, organism-based, Liver; details: read-out: FC
Method in brief: (§1)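 Rats received oral doses daily for 7 days: 30 and 100 mg/kg, or 30, 100 and 300 mg/kg, depending on compound. Hepatic CYP1A1 mRNA was expressed as fold induction versus control animals.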

[2] = tested on: CYP1A2; test: (§2) Induction of CYP1A2 mRNA expression in rat hepatocytes at 10 uM by Taqman analysis relative to control; format: ADME, cell-based, Hepatocyte; details: read-out: FC
[3] = target: T1, CYP1A2 (Homo sapiens, UniProt P05177); test: Induction of CYP1A2-mediated 7-ethoxyresorufin O-deethylase activity in human hepatocytes at 5 uM after 10 mins by fluorescence assay relative to control; format: ADME, cell-based, Hepatocyte; details: probe 7-ethoxyresorufin, read-out: FC
T1 sequence (P05177 whole entry): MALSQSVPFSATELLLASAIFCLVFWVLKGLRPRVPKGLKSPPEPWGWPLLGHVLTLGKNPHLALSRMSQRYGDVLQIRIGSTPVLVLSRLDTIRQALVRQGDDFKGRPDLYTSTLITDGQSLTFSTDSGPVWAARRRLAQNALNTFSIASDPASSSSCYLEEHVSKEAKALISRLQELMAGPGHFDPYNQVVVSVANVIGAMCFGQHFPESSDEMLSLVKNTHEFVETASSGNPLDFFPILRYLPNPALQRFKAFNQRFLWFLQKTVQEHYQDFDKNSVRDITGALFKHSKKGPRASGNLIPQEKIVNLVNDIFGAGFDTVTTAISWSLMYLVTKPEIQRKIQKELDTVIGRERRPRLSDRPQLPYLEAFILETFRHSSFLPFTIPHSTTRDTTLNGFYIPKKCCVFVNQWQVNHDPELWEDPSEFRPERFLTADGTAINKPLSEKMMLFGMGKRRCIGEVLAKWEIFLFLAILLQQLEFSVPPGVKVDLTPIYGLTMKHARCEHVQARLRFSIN
Method in brief: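 Human hepatocytes were treated for 48 h (re-dosed at 24 h), washed, then incubated with 0.5 μM ethoxyresorufin in serum-free medium for 10 min at 37 °C. Resorufin fluorescence read at Ex 530/Em 590 nm. Rate in fluorescence units/min expressed as fold over solvent control.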

[4] = tested on: Rattus norvegicus; test: Induction of Nqo1 gene expression in rat hepatic microsomes at 30 to 300 mg/kg, po QD for 7 days; format: organism-based, Liver; details: 168 h
Method in brief: (§3)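 Rats dosed orally once daily for 7 days at 30–300 mg/kg/day, depending on compound. Hepatic AhR-panel gene mRNA (Cyp1a, Nqo1, Ephx1) measured and expressed as fold induction versus control animals.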

[5] = tested on: CYP1A2; test: Induction of CYP1A2 mRNA expression in human hepatocytes at 10 uM relative to control; format: ADME, cell-based, Hepatocyte; details: read-out: FC
[6] = tested on: Rattus norvegicus; test: Induction of Ephx1 gene expression in po dosed rat hepatic microsomes administered po QD for 7 days; format: organism-based, Liver; details: 168 h; method in brief: as §3
[7] = tested on: Rattus norvegicus; test: Induction of CYP1A1 gene expression in po dosed rat hepatic microsomes administered po QD for 7 days; format: ADME, organism-based, Liver; details: 168 h; method in brief: as §1
[8] = tested on: Rattus norvegicus; test: Induction of Nqo1 gene expression in po dosed rat hepatic microsomes administered po QD for 7 days; format: organism-based, Liver; details: 168 h; method in brief: as §3
[9] = tested on: CYP1A1; test: Induction of CYP1A1 mRNA expression in rat hepatic microsomes at 30 mg/kg, po QD for 7 days relative to control; format: ADME, organism-based, Liver; details: read-out: FC
Method in brief: (§4)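 Male rats dosed orally once daily for 7 days. Hepatic mRNA measured by Taqman and expressed as fold induction versus control animals.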

[10] = tested on: Rattus norvegicus; test: Induction of Ephx1 gene expression in rat hepatic microsomes at 30 to 300 mg/kg, po QD for 7 days; format: organism-based, Liver; details: 168 h; method in brief: as §3
[11] = tested on: Rattus norvegicus; test: Induction of CYP1A2 gene expression in rat hepatic microsomes at 30 to 300 mg/kg, po QD for 7 days; format: ADME, organism-based, Liver; details: 168 h; method in brief: as §3
[12] = tested on: CYP1A2; test: Induction of CYP1A2 mRNA expression in rat hepatic microsomes at 30 mg/kg, po QD for 7 days relative to control; format: ADME, organism-based, Liver; details: read-out: FC; method in brief: as §4
[13] = tested on: Rattus norvegicus; test: Induction of CYP1A2 gene expression in po dosed rat hepatic microsomes administered po QD for 7 days; format: ADME, organism-based, Liver; details: 168 h; method in brief: as §3
[14] = tested on: CYP1A1; test: (§5) Induction of CYP1A1 mRNA expression in rat hepatocytes at 10 uM by Taqman analysis relative to control; format: ADME, cell-based, Hepatocyte; details: read-out: FC
[15] = Intrinsic clearance in rat hepatocytes by LC-MS/MS analysis; details: read-out: CLH
[16] = tested on: CYP1A1; test: Induction of CYP1A1 mRNA expression in Sprague-Dawley rat hepatic microsomes at 30 mg/kg, po QD for 4 days relative to control; format: ADME, organism-based, Liver; details: read-out: FC
Method in brief: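 Male CD rats (226–325 g, n = 3) were dosed by oral gavage once daily for 4 days as a 1% w/v aqueous methylcellulose suspension (3–6 mg/mL, 5 mL/kg). At the end of the study, a left lateral liver lobe section was placed in RNALater and homogenised in TRIzol. RNA was purified, DNase-treated and converted to cDNA, and Cyp1a1 was read on low-density TaqMan arrays.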

[17] = Dissociation constant, pKa of the compound; format: physicochemical
[18] = Lipophilicity, log D of the compound at pH 7.4; format: physicochemical; details: buffer
[19] = Cmax in Sprague-Dawley rat at 30 mg/kg, po QD measured on day 1; format: ADME, organism-based; parameters: dose 30 mg/kg, route oral; details: in vivo
Method in brief: (§6)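 Male CD rats (226−325 g), n = 3, given the compound once daily by oral gavage for 4 days. Vehicle was 1% (w/v) methylcellulose aq suspension at 3−6 mg/mL, dosed at 5 mL/kg (target 15−30 mg/kg). Tail vein blood was taken on days 1 and 4 up to 24 h postdose. Blood was diluted 1:1 with water, extracted by acetonitrile protein precipitation and analysed by LC−MS/MS against calibration standards in diluted blood.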

[20] = AUC in Sprague-Dawley rat at 30 mg/kg, po QD measured on day 1; format: ADME, organism-based; details: in vivo; method in brief: as §6
[21] = target: Sphingosine 1-phosphate receptor 1 (Homo sapiens, UniProt P21453); test: Agonist activity at S1P1 receptor (unknown origin) expressed in CHO-K1 cells assessed as beta-arrestin recruitment after 60 mins by chemiluminescence assay; format: cell-based; details: in the assay text read “after 90 mins” for “after 60 mins”
Sequence of Sphingosine 1-phosphate receptor 1 (P21453 whole entry, the tested form may be a part): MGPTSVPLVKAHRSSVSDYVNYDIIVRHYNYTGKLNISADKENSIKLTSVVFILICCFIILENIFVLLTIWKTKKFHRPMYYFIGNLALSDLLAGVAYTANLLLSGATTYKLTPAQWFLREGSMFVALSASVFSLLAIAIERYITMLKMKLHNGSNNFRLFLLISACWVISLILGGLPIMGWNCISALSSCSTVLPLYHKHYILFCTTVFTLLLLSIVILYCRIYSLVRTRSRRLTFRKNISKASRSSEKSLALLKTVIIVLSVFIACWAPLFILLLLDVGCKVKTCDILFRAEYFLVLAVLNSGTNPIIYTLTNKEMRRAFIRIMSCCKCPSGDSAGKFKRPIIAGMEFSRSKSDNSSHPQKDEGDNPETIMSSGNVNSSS
Method in brief: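 PathHunter CHO-K1 cells stably express S1P1 and β-arrestin 2 fused to complementing β-galactosidase fragments. Cells in pH 7.4 HEPES/NaHCO3 buffer with 0.1% pluronic and 0.1% BSA were added to DMSO compound plates at 1 × 10^4 cells/well. Incubation was 90 min at 37 °C/5% CO2, then 15 min at room temperature. Galacton Star/Emerald II detection mix was added for 60 min at room temperature, and luminescence was read.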

[22] = tested on: Rattus norvegicus; test: Dose normalized AUC in Sprague-Dawley rat at 30 mg/kg, po QD measured on day 4; format: ADME, organism-based; details: in vivo; method in brief: as §6
[23] = tested on: CYP1A2; test: Induction of CYP1A2 mRNA expression in Sprague-Dawley rat hepatic microsomes at 30 mg/kg, po QD for 4 days relative to control; format: ADME, organism-based, Liver; details: read-out: FC
[24] = tested on: Rattus norvegicus; test: Dose normalized AUC in Sprague-Dawley rat at 30 mg/kg, po QD measured on day 1; format: ADME, organism-based; details: in vivo; method in brief: as §6
[25] = Blood clearance in CD rat at 1 mg/kg, iv; format: ADME, organism-based
Method in brief: (§7)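 Male CD rats carried femoral vein (dosing) and jugular vein (sampling) cannulae and recovered at least 2 days. They received a 1 h iv infusion at 5 mL kg−1 h−1, target 1 mg/kg, at 0.2 mg/mL in DMSO/10% Kleptose in saline (≤5%:≥95%). pH was adjusted to 8.0 if needed and the solution filtered. Definitive studies used n = 3 in crossover; others used single animals.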

[26] = Intrinsic clearance in dog hepatocytes by LC-MS/MS analysis; details: read-out: CLH
[27] = Intrinsic clearance in human hepatocytes by LC-MS/MS analysis; details: read-out: CLH
[28] = Cmax in Sprague-Dawley rat at 30 mg/kg, po QD measured on day 4; format: ADME, organism-based; parameters: dose 30 mg/kg, route oral; details: in vivo; method in brief: as §6
[29] = Half life in CD rat at 1 mg/kg, iv; format: ADME, organism-based; details: in vivo; method in brief: as §7
[30] = Volume of distribution at steady state in CD rat at 1 mg/kg, iv; format: ADME, organism-based; details: in vivo, read-out: Vdss
Method in brief: (§8)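 Male CD rats cannulated in the femoral and jugular veins, n = 3, crossover design. Day 1: 1 h iv infusion at 1 mg/kg (0.2 mg/mL in ≤5% DMSO/≥95% 10% Kleptose in saline, 5 mL/kg/h). Day 2: oral gavage at 3 mg/kg (0.6 mg/mL in 1% methylcellulose, 5 mL/kg). Blood assayed by LC–MS/MS after acetonitrile precipitation.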

[31] = AUC in Sprague-Dawley rat at 30 mg/kg, po QD measured on day 4; format: ADME, organism-based; details: in vivo; method in brief: as §6
[32] = target: Sphingosine 1-phosphate receptor 3 (Homo sapiens, UniProt Q99500); test: Agonist activity at S1P3 receptor (unknown origin) expressed in RBL membranes assessed as GTPgammaS binding after 3 hrs; format: functional, cell membranes
Sequence of Sphingosine 1-phosphate receptor 3 (Q99500 whole entry): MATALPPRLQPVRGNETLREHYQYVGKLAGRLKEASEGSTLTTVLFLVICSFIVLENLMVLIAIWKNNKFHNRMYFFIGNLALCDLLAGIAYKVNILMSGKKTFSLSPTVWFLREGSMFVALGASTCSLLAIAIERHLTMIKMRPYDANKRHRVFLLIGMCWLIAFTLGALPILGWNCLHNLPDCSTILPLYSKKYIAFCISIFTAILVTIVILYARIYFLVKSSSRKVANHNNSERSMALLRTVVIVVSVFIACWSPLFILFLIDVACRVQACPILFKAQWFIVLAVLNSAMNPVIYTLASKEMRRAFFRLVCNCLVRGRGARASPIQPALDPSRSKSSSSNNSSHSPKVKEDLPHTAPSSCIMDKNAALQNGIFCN
Method in brief: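 Membranes from S1P3-expressing RBL cells were sucrose-gradient purified, used at 0.44 μg/well and coupled to WGA-coated SPA beads. Buffer was 20 mM HEPES, 10 mM MgCl2, 100 mM NaCl, pH 7.4, with 2 μg/well saponin. Precoupling was 30 min on ice. GDP was present at 5 μM final.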

[33] = Oral bioavailability in CD rat at 3 mg/kg; format: ADME, organism-based; details: in vivo; method in brief: as §8
[34] = tested on: Hepatocyte; test: as §2; format: ADME, cell-based; details: 10 µM
[35] = tested on: Rattus norvegicus; test: Induction of CYP1A2 mRNA expression in rat hepatic microsomes at 20 mg/kg, po QD for 4 days relative to control; format: ADME, organism-based, Liver; details: microsomes, 96 h
Method in brief: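 Male CD rats (226–325 g), n = 3, given test compound by oral gavage once daily for 4 days. Vehicle was 1% w/v methylcellulose aqueous suspension (3–6 mg/mL, 5 mL/kg); target dose 15–30 mg/kg. Liver from the left lateral lobe was put in RNALater, then TRIzol extraction and cDNA conversion; Cyp1a analysed on low-density arrays.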

[36] = tested on: Rattus norvegicus; test: Induction of CYP1A1 mRNA expression in rat hepatic microsomes at 20 mg/kg, po QD for 4 days relative to control; format: ADME, organism-based, Liver; details: microsomes, 96 h
Method in brief: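 Male CD rats, n = 3, received the compound once daily by oral gavage for 4 days in 1% methylcellulose suspension at 5 mL/kg. At necropsy a left lateral liver lobe section was stored in RNALater on ice. Tissue was TRIzol-homogenized, RNA purified, DNased and converted to cDNA. Cyp1a1 was read on low density arrays and expressed relative to control.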

[37] = tested on: Hepatocyte; test: as §5; format: ADME, cell-based; details: 10 µM

fold induction at 168 h [1]: 10000
fold induction at 10 µM [2]: 3
fold induction at 10 min, 5 µM [3]: 1.1
fold induction at 10 µM [5]: 0.6
Activity [6]: Dose-dependent effect
Activity [7]: Dose-dependent effect
Activity [8]: Dose-dependent effect
fold induction at 168 h [9]: 75
fold induction at 168 h [12]: 8
Activity [13]: Dose-dependent effect
fold induction at 10 µM [14]: 5
SMILES: CC(C)Oc1ccc(-c2nc(-c3cccc4c3OCCN(CCCC(=O)O)C4)no2)cc1Cl
Activity [4]: Toxic
Activity [10]: Toxic
Activity [11]: Toxic

CLint scaled [15]: 2.1 mL/min/kg
fold induction at 96 h [16]: 62
pKa [17]: 7.7
logD [18]: 2.16
Cmax [19]: 720 ng/mL
AUC [20]: 7310 ng·h/mL
EC50 [21]: 7.94 nM
AUC/dose [22]: 15 kg·min/L
fold induction at 96 h [23]: 4.6
AUC/dose [24]: 15 kg·min/L
clearance [25]: 53 mL/min/kg
CLint scaled [26]: 7.1 mL/min/kg
CLint scaled [27]: < 0.85 mL/min/kg
Cmax [28]: 710 ng/mL
half-life [29]: 1.7 h
Vd [30]: 6.6 L/kg
AUC [31]: 7000 ng·h/mL
EC50 [32]: > 31600 nM
bioavailability [33]: 56%
SMILES: Cc1c(-c2noc(-c3ccc(OC(C)C)c(C#N)c3)n2)ccc2c1CCN(C[C@@H](O)CO)C2

fold change (FC) [34]: 8
fold change (FC) [35]: 1
fold change (FC) [36]: 1
fold change (FC) [37]: 32
SMILES: CC(C)Oc1ncc(-c2nc(-c3cccc4c3OCCNC4CCCC(=O)O)no2)cc1Cl (stereo in doubt; 7)
